Here are results for 13 molecules from ChEMBL document CHEMBL1146037, “Design and discovery of a novel dipeptidyl-peptidase IV (CD26)-based prodrug approach” (J Med Chem, 2006).

Activity calls are given as the source filed them. No cut-off for these calls is given here. A value given as a limit tells only on which side of the number the result lay.

For data set [1], the system named is CCRF-CEM. Briefly: Antiviral activity against HIV2 assessed as inhibition of HIV2-induced cytopathicity in CEM cells. Type of data set: functional, cell-based. Summed up:
(§1)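 CEM and MT-4 cell cultures infected with HIV-1 or HIV-2, with compounds diluted into culture medium from DMSO stocks. Antiviral activity is read at day 4 post-infection and reported as EC50.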

For data set [2], the target named is T1, Dipeptidyl peptidase 4 (Homo sapiens, UniProt P27487). Briefly: Conversion of prodrug to parent drug NAP-TSAO-T catalyzed by CD26 after 1 hr. Also noted: concentration or dose not given beside the values. Type of data set: ADME.
For data set [3], the system named is CCRF-CEM. Briefly: Antiviral activity against HIV1 assessed as inhibition of HIV1-induced cytopathicity in CEM cells. The class given is functional, cell-based. As to conditions: Homo sapiens. Summed up: as §1
Data set [4] has as its system MT4. Description: Antiviral activity against HIV1 assessed as inhibition of HIV1-induced cytopathicity in MT4 cells. Type of data set: functional, cell-based. As to conditions: Homo sapiens. Summed up:
as §1

The subject of data set [5] is MT4. Briefly: Antiproliferative activity against human MT4 cell line. The class given is functional. A digest of the protocol:
(§2)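 Cytostatic assay: compounds made up as DMSO stocks and diluted in culture medium. CC50 is the concentration that inhibits MT-4 or CEM cell proliferation by 50%.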

Data set [6] concerns CCRF-CEM. Briefly: Antiproliferative activity against human CEM cell line. Type of data set: functional. A digest of the protocol:
as §2

For data set [7], the target named is Human immunodeficiency virus type 1 reverse transcriptase (Human immunodeficiency virus 1, UniProt Q72547). Briefly: Inhibition of recombinant HIV1 reverse transcriptase.
In data set [8] the test system is MT4. Description: Antiviral activity against HIV2 assessed as inhibition of HIV2-induced cytopathicity in MT4 cells. The class given is functional, cell-based. A digest of the protocol: as §1
Data set [9] addresses T1, Dipeptidyl peptidase 4. Briefly: Conversion of prodrug to parent drug NAP-TSAO-T catalyzed by CD26 after 4 hrs. Also noted: concentration or dose not given beside the values. Type of data set: ADME.
Data set [10] addresses T1, Dipeptidyl peptidase 4. Description: Conversion of prodrug to parent drug NAP-TSAO-T catalyzed by CD26 after 24 hrs. Type of data set: ADME. Also noted: concentration or dose not given beside the values.

T1 sequence (P27487 whole entry): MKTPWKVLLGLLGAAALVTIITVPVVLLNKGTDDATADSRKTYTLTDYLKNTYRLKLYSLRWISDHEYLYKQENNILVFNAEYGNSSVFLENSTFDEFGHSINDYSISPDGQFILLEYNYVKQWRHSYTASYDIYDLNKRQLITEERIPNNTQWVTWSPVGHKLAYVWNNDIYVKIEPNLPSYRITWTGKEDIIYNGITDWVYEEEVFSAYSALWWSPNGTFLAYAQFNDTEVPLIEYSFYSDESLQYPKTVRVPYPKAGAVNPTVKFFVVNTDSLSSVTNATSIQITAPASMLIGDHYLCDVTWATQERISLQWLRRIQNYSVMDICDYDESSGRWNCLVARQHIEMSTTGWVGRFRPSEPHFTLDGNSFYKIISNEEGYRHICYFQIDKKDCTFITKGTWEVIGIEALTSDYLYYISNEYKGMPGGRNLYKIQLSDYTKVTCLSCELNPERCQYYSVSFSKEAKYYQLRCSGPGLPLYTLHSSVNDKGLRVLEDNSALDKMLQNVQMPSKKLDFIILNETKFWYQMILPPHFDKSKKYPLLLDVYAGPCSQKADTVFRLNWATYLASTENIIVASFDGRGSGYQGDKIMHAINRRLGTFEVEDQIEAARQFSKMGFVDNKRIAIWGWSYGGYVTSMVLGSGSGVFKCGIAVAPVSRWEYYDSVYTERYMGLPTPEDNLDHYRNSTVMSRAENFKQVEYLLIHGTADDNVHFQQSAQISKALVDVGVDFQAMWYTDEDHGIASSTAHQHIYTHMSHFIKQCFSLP

As for `Cc1cn(C2OC(CO[Si](C)(C)C(C)(C)C)C3(OS(=O)(=O)C=C3N)C2O[Si](C)(C)C(C)(C)C)c(=O)n(CCCNC(=O)[C@@H]2[C@@H](O)[C@@H](O)CN2C(=O)[C@@H](N)C(C)C)c1=O` (some centres undefined), the result with CCRF-CEM [1] and with MT4 [8] was inactive. For the same molecule, the Activity at Dipeptidyl peptidase 4 [2], at Dipeptidyl peptidase 4 [9] and at Dipeptidyl peptidase 4 [10] was 0% throughout. For the same molecule, the EC50 is 0.35 µM with CCRF-CEM [3] and 0.77 µM in the data set with MT4 [4]. In addition, the results for the CC50 with MT4 [5] and with CCRF-CEM [6] were 46 µM and 51 µM, respectively. In data set [7], the IC50 was 4.8 µM.

For `Cc1cn(C2OC(CO[Si](C)(C)C(C)(C)C)C3(OS(=O)(=O)C=C3N)C2O[Si](C)(C)C(C)(C)C)c(=O)n(CCCNC(=O)[C@H](C)NC(=O)[C@@H](N)C(C)C)c1=O` (some centres undefined), the outcome in the data set with CCRF-CEM [1] and in the data set with MT4 [8] was inactive. Moreover, the Activity on Dipeptidyl peptidase 4 [2] stood at 0%; at Dipeptidyl peptidase 4 [9], 6.5%; at Dipeptidyl peptidase 4 [10], 35%. In addition, the EC50 was determined as 0.08 µM in the data set on CCRF-CEM [3] and 0.23 µM in the data set with MT4 [4]. Moreover, the half-maximal cytotoxic concentration (CC50) in the data set with MT4 [5] turned out to be 22 µM; with CCRF-CEM [6] it was 11 µM. Further, the IC50 in [7] was 5.4 µM.

Regarding `Cc1cn(C2OC(CO[Si](C)(C)C(C)(C)C)C3(OS(=O)(=O)C=C3N)C2O[Si](C)(C)C(C)(C)C)c(=O)n(CCCNC(=O)[C@@H](N)C(C)C)c1=O` (some centres undefined), the outcome with CCRF-CEM [1] and in the data set on MT4 [8] was inactive. Further, the EC50 with CCRF-CEM [3] was determined as 0.06 µM; in the data set on MT4 [4], 0.3 µM. Further, the CC50 in the data set on MT4 [5] amounted to 8.2 µM; in the data set with CCRF-CEM [6], 9.6 µM. The IC50 in data set [7] amounted to 6.7 µM.

Consider `Cc1cn(C2OC(CO[Si](C)(C)C(C)(C)C)C3(OS(=O)(=O)C=C3N)C2O[Si](C)(C)C(C)(C)C)c(=O)n(CCCNC(=O)[C@@H]2CCCN2C(=O)[C@@H](N)Cc2ccccc2)c1=O` (some centres undefined), for which the outcome in the data set on CCRF-CEM [1] and in the data set on MT4 [8] was inactive. The EC50 was found to be 0.1 µM in the data set on CCRF-CEM [3] and 0.2 µM in the data set with MT4 [4]. The CC50 in the data set on MT4 [5] was determined as 19 µM; in the data set with CCRF-CEM [6], 14 µM. Further, the Activity is on record as 37% at Dipeptidyl peptidase 4 [9] and 58% at Dipeptidyl peptidase 4 [10].

Turning to `Cc1cn(C2OC(CO[Si](C)(C)C(C)(C)C)C3(OS(=O)(=O)C=C3N)C2O[Si](C)(C)C(C)(C)C)c(=O)n(CCCNC(=O)CNC(=O)[C@@H](N)C(C)C)c1=O` (some centres undefined), the outcome in the data set with CCRF-CEM [1] and in the data set with MT4 [8] was inactive. The Activity at Dipeptidyl peptidase 4 [2], on Dipeptidyl peptidase 4 [9] and on Dipeptidyl peptidase 4 [10] was 0% each time. Further, the figures for the EC50 in the data set with CCRF-CEM [3] and in the data set on MT4 [4] were 0.05 µM and 0.14 µM, respectively. For the same molecule, the values for the CC50 in the data set on MT4 [5] and in the data set on CCRF-CEM [6] were 9.9 µM and 10 µM, respectively. Also, the IC50 in [7] is 3.8 µM.

Take `Cc1cn(C2OC(CO[Si](C)(C)C(C)(C)C)C3(OS(=O)(=O)C=C3N)C2O[Si](C)(C)C(C)(C)C)c(=O)n(CCCNC(=O)[C@@H]2CCCN2C(=O)[C@@H](N)CC(N)=O)c1=O` (some centres undefined): the outcome in the data set on CCRF-CEM [1] and in the data set with MT4 [8] was inactive. Moreover, the EC50 is 0.37 µM in the data set on CCRF-CEM [3] and 0.59 µM with MT4 [4]. For the same molecule, the half-maximal cytotoxic concentration (CC50) in the data set with MT4 [5] was 22 µM; in the data set on CCRF-CEM [6], 25 µM. Further, the IC50 in data set [7] is 4 µM. Moreover, the Activity is 27% on Dipeptidyl peptidase 4 [9] and 73% at Dipeptidyl peptidase 4 [10].

In the case of `Cc1cn(C2OC(CO[Si](C)(C)C(C)(C)C)C3(OS(=O)(=O)C=C3N)C2O[Si](C)(C)C(C)(C)C)c(=O)n(CCCNC(=O)[C@@H]2CCCN2C(=O)[C@@H](N)CCCCN)c1=O` (some centres undefined), the result in the data set with CCRF-CEM [1] and with MT4 [8] was inactive. Besides, the EC50 in the data set on CCRF-CEM [3] came to 0.16 µM. Also, the CC50 stood at 87 µM in the data set on MT4 [5] and 47 µM in the data set on CCRF-CEM [6]. Moreover, in data set [7], the IC50 worked out at 4.7 µM. Besides, the Activity stood at 85% on Dipeptidyl peptidase 4 [9] and 99% at Dipeptidyl peptidase 4 [10].

Take `Cc1cn(C2OC(CO[Si](C)(C)C(C)(C)C)C3(OS(=O)(=O)C=C3N)C2O[Si](C)(C)C(C)(C)C)c(=O)n(CCCNC(=O)[C@@H]2CCCN2C(=O)[C@H](C)N)c1=O` (some centres undefined): the result in the data set on CCRF-CEM [1] and in the data set with MT4 [8] was inactive. Also, the EC50 in the data set on CCRF-CEM [3] turned out to be 0.42 µM; in the data set with MT4 [4], 0.3 µM. For the same molecule, the CC50 came out at 20 µM with MT4 [5] and 19 µM in the data set with CCRF-CEM [6]. The Activity at Dipeptidyl peptidase 4 [9] was found to be 81%; at Dipeptidyl peptidase 4 [10], 88%.

Consider `Cc1cn(C2OC(CO[Si](C)(C)C(C)(C)C)C3(OS(=O)(=O)C=C3N)C2O[Si](C)(C)C(C)(C)C)c(=O)n(CCCNC(=O)[C@@H]2C[C@@H](OCc3ccccc3)CN2C(=O)[C@@H](N)C(C)C)c1=O` (some centres undefined), for which the result in the data set with CCRF-CEM [1] and in the data set on MT4 [8] was inactive. The EC50 was found to be 0.09 µM in the data set on CCRF-CEM [3] and 0.27 µM in the data set on MT4 [4]. Besides, the CC50 with MT4 [5] is 2 µM; with CCRF-CEM [6], 2.1 µM. Besides, in data set [7], the IC50 was 28 µM. In addition, the Activity on Dipeptidyl peptidase 4 [9] and on Dipeptidyl peptidase 4 [10] was 0% throughout.

For `Cc1cn([C@@H]2O[C@H](CO[Si](C)(C)C(C)(C)C)[C@@]3(OS(=O)(=O)C=C3N)[C@H]2O[Si](C)(C)C(C)(C)C)c(=O)n(CCCN)c1=O`, the outcome with CCRF-CEM [1] and with MT4 [8] was inactive. Besides, the half-maximal effective concentration (EC50) in the data set with CCRF-CEM [3] worked out at 0.14 µM; in the data set with MT4 [4] it was 0.52 µM. The CC50 in the data set with MT4 [5] was 14 µM; in the data set with CCRF-CEM [6], 12 µM.

For `Cc1cn(C2OC(CO[Si](C)(C)C(C)(C)C)C3(OS(=O)(=O)C=C3N)C2O[Si](C)(C)C(C)(C)C)c(=O)n(CCCNC(=O)[C@@H]2CCCN2C(=O)[C@@H](N)CCC(=O)O)c1=O` (some centres undefined), the result in the data set with CCRF-CEM [1] and in the data set with MT4 [8] was inactive. Moreover, the 50% effective concentration (EC50) with CCRF-CEM [3] is 0.26 µM; in the data set with MT4 [4], 0.49 µM. Besides, the CC50 was 64 µM in the data set with MT4 [5] and 30 µM with CCRF-CEM [6]. The Activity stood at 48% at Dipeptidyl peptidase 4 [9] and 92% at Dipeptidyl peptidase 4 [10].

`Cc1cn(C2OC(CO[Si](C)(C)C(C)(C)C)C3(OS(=O)(=O)C=C3N)C2O[Si](C)(C)C(C)(C)C)c(=O)n(CCCNC(=O)[C@@H]2CCCN2C(=O)[C@@H](N)CC(=O)O)c1=O` (some centres undefined): the outcome in the data set on CCRF-CEM [1] and with MT4 [8] was inactive. For the same molecule, the concentration for a half-maximal effect (EC50) came to 1.1 µM with CCRF-CEM [3] and 1.2 µM in the data set with MT4 [4]. Besides, the cytotoxic concentration (CC50) in the data set on MT4 [5] is 69 µM; with CCRF-CEM [6] it was not below 125 µM. Also, the IC50 in [7] is 7.2 µM. For the same molecule, the Activity at Dipeptidyl peptidase 4 [9] amounted to 7.9%; at Dipeptidyl peptidase 4 [10], 30%.

On to `Cc1cn(C2OC(CO[Si](C)(C)C(C)(C)C)C3(OS(=O)(=O)C=C3N)C2O[Si](C)(C)C(C)(C)C)c(=O)n(CCCNC(=O)[C@@H](NC(=O)[C@@H]2CCCN2C(=O)[C@@H](N)C(C)C)C(C)C)c1=O` (some centres undefined), for which the result in the data set on CCRF-CEM [1] and in the data set on MT4 [8] was inactive. Moreover, the results for the EC50 with CCRF-CEM [3] and in the data set on MT4 [4] were 0.07 µM and 0.22 µM, respectively. Further, the 50% cytotoxic concentration (CC50) in the data set on MT4 [5] and with CCRF-CEM [6] was 11 µM throughout. The IC50 in [7] came to 4.4 µM.
